What is called IC50 is the concentration that gives 50% inhibition. The Ki is a dissociation constant, usually derived from enzyme kinetics or from competition with a known ligand.

A value given as a limit tells only on which side of the number the result lay.

Assay [1] has as its system SW480. As to the kind of experiment: Antiproliferative activity against human SW480 cells assessed as cell growth inhibition and measured after 72 hrs by CCK8 assay. As to conditions: SW480, 72 h. A general note: Tetrazolium dyes change colour on reduction, which living cells bring about.
Assay [2] relates to HCT-116. As to the kind of experiment: Antiproliferative activity against human HCT-116 cells assessed as cell growth inhibition and measured after 72 hrs by CCK8 assay. As to conditions: HCT-116, 72 h.
Assay [3] addresses Retinal rod rhodopsin-sensitive cGMP 3',5'-cyclic phosphodiesterase subunit delta (Homo sapiens, UniProt O43924). As to the kind of experiment: Binding affinity to PDE delta (unknown origin) assessed as dissociation constant measured after 2 hrs by fluorescence polarization assay. A general note: In fluorescence polarisation assays a small probe gives low polarisation when free and higher when bound to something large.

Assay [4] concerns SW480. As to the kind of experiment: Antiproliferative activity against human SW480 cells assessed as apoptosis induction at 50 uM measured for 24 hrs by Annexin V-FITC/PI staining based flow cytometry analysis (reference value: 46%). The assay is classed as functional. Background: A flow cytometer gives signals particle by particle.
In assay [5] the test system is SW480. As to the kind of experiment: Down regulation of p-Akt expression in human SW480 cells measured for 24 hrs by western blot analysis. The assay is classed as functional, cell-based. The method, boiled down:
(§1)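 PDEδ downstream proteins examined in SW480 cells treated 24 h, by Western blot; blots repeated at least three times, bar graphs as mean ± SD.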

Assay [6] concerns SW480. Briefly: Down regulation of p-ERK expression in human SW480 cells measured for 24 hrs by western blot analysis. The assay is classed as functional, cell-based. The method, boiled down: as §1
Assay [7] relates to SW480. Briefly: Antiproliferative activity against human SW480 cells assessed as apoptosis induction at 30 uM measured for 24 hrs by Annexin V-FITC/PI staining based flow cytometry analysis (reference value: 46%). The assay is classed as functional.
Assay [8] concerns SW480. As to the kind of experiment: Antiproliferative activity against human SW480 cells assessed as apoptosis induction at 40 uM measured for 24 hrs by Annexin V-FITC/PI staining based flow cytometry analysis (reference value: 46%). The assay is classed as functional.

Chain of Retinal rod rhodopsin-sensitive cGMP 3',5'-cyclic phosphodiesterase subunit delta (O43924 whole entry): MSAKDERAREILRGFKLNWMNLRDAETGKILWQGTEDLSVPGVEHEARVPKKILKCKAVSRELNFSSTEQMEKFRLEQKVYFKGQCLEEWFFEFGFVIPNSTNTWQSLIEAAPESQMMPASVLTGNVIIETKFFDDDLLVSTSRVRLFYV

Turning to `Cc1ccc(-n2nc3c(=O)n(CCCC(=O)NCC45CC6CC(CC(C6)C4)C5)nc(C)c3c2C)cc1`, the IC50 in assay [1] and in assay [2] was > 100 µM throughout.

On to `Cc1ccc(-n2nc3c(=O)n(CCCC(=O)NCCc4ccc(NC(=O)CCCCCCNC(=O)CC56CC7CC(CC(C7)C5)C6)cc4)nc(C)c3c2C)cc1`, for which the IC50 in assay [1] and in assay [2] was > 100 µM each time.

As to `Cc1ccc(-n2nc3c(=O)n(CCCC(=O)NCCc4ccc(NC(=O)CCCCCC(=O)NCC56CC7CC(CC(C7)C5)C6)cc4)nc(C)c3c2C)cc1`, the IC50 in assay [1] and in assay [2] was > 100 µM throughout.

Regarding `Cc1ccc(-n2nc3c(=O)n(CCCC(=O)NC45CC6CC(CC(C6)C4)C5)nc(C)c3c2C)cc1`, the IC50 in assay [1] and in assay [2] was > 100 µM in each case.

Consider `Cc1ccc(-n2nc3c(=O)n(CCCC(=O)NCCCCNC(=O)CC45CC6CC(CC(C6)C4)C5)nc(C)c3c2C)cc1`, for which the 50% inhibitory concentration (IC50) was 7 µM in assay [1] and 50.7 µM in assay [2].

Turning to `Cc1ccc(-n2nc3c(=O)n(CCCC(=O)NCCCCCC(=O)NCC45CC6CC(CC(C6)C4)C5)nc(C)c3c2C)cc1`, the half-maximal inhibitory concentration (IC50) in assay [1] was > 100 µM; in assay [2], 32.5 µM.

Consider `Cc1ccc(-n2nc3c(=O)n(CCCC(=O)NCCc4ccc(NC(=O)CCCCCCCCCC(=O)NCC56CC7CC(CC(C7)C5)C6)cc4)nc(C)c3c2C)cc1`, for which the inhibitory constant (Ki) in assay [3] is > 1 µM. Also, the half-maximal inhibitory concentration (IC50) in assay [1] was 14 µM; in assay [2], > 100 µM.

For the molecule `Cc1ccc(-n2nc3c(=O)n(CCCC(=O)NCCOCCOCCNC(=O)CC45CC6CC(CC(C6)C4)C5)nc(C)c3c2C)cc1`, the IC50 came to 5.4 µM in assay [1] and 18.5 µM in assay [2].

On to `Cc1ccc(-n2nc3c(=O)n(CCCC(=O)NCCc4ccc(NC(=O)CCCC(=O)NCC56CC7CC(CC(C7)C5)C6)cc4)nc(C)c3c2C)cc1`, for which the figures for the IC50 in assay [1] and in assay [2] were 19.8 µM and 39 µM, respectively.

On to `Cc1ccc(-n2nc3c(=O)n(CCCC(=O)NCC(C)c4ccccc4)nc(C)c3c2C)cc1` (centres undefined), for which the values for the IC50 in assay [1] and in assay [2] were 18.3 µM and 82.4 µM, respectively. Further, in assay [4], the Activity was 5.4%.

Regarding `Cc1ccc(-n2nc3c(=O)n(CCCC(=O)NCCNC(=O)CC45CC6CC(CC(C6)C4)C5)nc(C)c3c2C)cc1`, the concentration for half-maximal inhibition (IC50) in assay [1] was 10 µM; in assay [2], 20.4 µM.

Consider `Cc1ccc(-n2nc3c(=O)n(CCCC(=O)NCCCC(=O)NCC45CC6CC(CC(C6)C4)C5)nc(C)c3c2C)cc1`, for which the IC50 in assay [1] was found to be 8 µM; in assay [2], 11.4 µM.

On to `Cc1ccc(-n2nc3c(=O)n(CCCC(=O)NCCCCCCNC(=O)CC45CC6CC(CC(C6)C4)C5)nc(C)c3c2C)cc1`, for which the Activity result in assay [5] was “Dose-Dependent Effect”; in assay [6], “Dose-Dependent Effect”; in assay [7] it was 15.23%; in assay [8], 83.67%. The half-inhibitory concentration (IC50) in assay [1] came out at 4.8 µM; in assay [2], 7.7 µM.

In the case of `Cc1ccc(-n2nc3c(=O)n(CCCC(=O)NCCCCCCCCNC(=O)CC45CC6CC(CC(C6)C4)C5)nc(C)c3c2C)cc1`, the IC50 in assay [1] is 5.6 µM; in assay [2], 17.7 µM.
